# High-throughput results: PubChem BioAssay, The Scripps Research Institute Molecular Screening Center
# In the library only some 2.7% were active in any assay of this set; here they are far more common.
# V1aR counter – activates human V1a receptor in oxytocin agonist counter-screen; CHO-V1R cells, Fluo-8 calcium fluorescence, agonist mode; 0% DMSO, 100% 3 nM vasopressin; activation, % at 3 µM; actives 0.25% (n = 320,000); AID 2797;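 active means activation above the mean activation of all tested compounds plus 3 SD, per screening run, cut at about 20% in these data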;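 further: signal is peak over basal fluorescence ratio across a 100 second FLIPR read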
# Target sequence (P37288 whole entry, looked up): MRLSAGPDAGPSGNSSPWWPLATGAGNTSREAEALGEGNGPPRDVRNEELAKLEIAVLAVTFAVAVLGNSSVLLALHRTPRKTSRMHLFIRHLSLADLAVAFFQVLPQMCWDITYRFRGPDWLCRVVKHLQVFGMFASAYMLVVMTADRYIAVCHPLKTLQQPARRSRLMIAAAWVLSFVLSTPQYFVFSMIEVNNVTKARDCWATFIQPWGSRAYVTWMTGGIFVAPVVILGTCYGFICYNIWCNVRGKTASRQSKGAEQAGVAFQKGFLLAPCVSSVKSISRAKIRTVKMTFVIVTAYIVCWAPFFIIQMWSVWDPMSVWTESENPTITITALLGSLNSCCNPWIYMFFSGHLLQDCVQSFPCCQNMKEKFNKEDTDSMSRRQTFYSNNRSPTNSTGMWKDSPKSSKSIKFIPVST
# CHO parental Ca – counter-screen for OX1R antagonists: effect in parental CHO cells | parental CHO-K1, ATP-induced calcium, Fluo-8 fluorescence | inhibition, % at 5.6 µM | actives 0.63% (n = 330,000) | AID 463079;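 active means inhibition above that plate's mean sample inhibition plus 3 SD, cut at about 26% in these data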;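 further: 0% = ATP-challenged DMSO wells and 100% = DMSO wells without ATP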
#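 Material: Parental CHO cells | Reagent: ATP | Compound dosing: Single nominal dose of 5.6 µM per compound | Detection: Intracellular calcium via Fluo-8 no-wash fluorescent dye | Read-out: % inhibition of ATP-induced calcium mobilization | Benchmarks: Low control ATP plus DMSO, high control DMSO only | Replicates: Singlicate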
# OX1R antag-1 – OX1R (human) antagonism; OX1R-expressing cells, FRET antagonist read-out; inhibition, % at 6.6 µM; actives 1.8% (n = 330,000); in the data active means inhibition mostly above about 38%, no sharp cut-off; inactive means mostly below about 40%;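 further: 0% = agonist challenge alone and 100% = reference antagonist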
# OXTR agonist – activates the human oxytocin receptor; P30559; CHO-OTR cells, Fluo-8 calcium fluorescence; normalized: DMSO 0%, oxytocin 100%; activation, % at 3 µM; actives 0.32% (n = 320,000);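 active means activation above the mean of all tested compounds plus 3 SD, cutoff set per screening run, cut at about 20% in these data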;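 further: peak over basal fluorescence ratio from a 100 s FLIPR kinetic read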
# OX1R antag-2 – blocks the human orexin 1 receptor. actives 0.43% (n = 330,000). CHO/OX1R cells, Fluo-8 calcium fluorescence, orexin A. AID 434989. inhibition, % at 5 µM;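 active means inhibition above its plate's threshold, mean inhibition of all tested compounds on the plate plus 3 SD, cut at about 37% in these data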;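 further: 0% = orexin A challenge wells and 100% = SB-334867-A antagonist wells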
# OXTR potentiator – human OXTR potentiation; activation, % at 3 µM; actives 0.061% (n = 320,000); CHO-OTR cells, Fluo-8 calcium fluorescence, potentiator mode; 0% = oxytocin EC15, 100% = EC100; AID 2445; P30559;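 active means activation above that plate's cutoff, the mean activation of tested compounds plus 3 SD, cut at about 6.6% in these data, passing the limit was not always enough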;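 further: 100% uses oxytocin at 75 nM as the full agonist control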
#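 Assay system: CHO cell line stably expressing human OTR. Reagent: EC15 oxytocin agonist. Dosing: single dose, 3.0 µM nominal final compound concentration. Timing: compound 6 min at room temperature before oxytocin, 100 s read. Signal: kinetic Fluo-8 calcium fluorescence. Controls: oxytocin EC15 low and EC100 high.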
# The depositor's hits bear a star; . = no result shown.
SMILES,V1aR counter,CHO parental Ca,OX1R antag-1,OXTR agonist,OX1R antag-2,OXTR potentiator
CCCCCn1c(CNC(=O)c2cccs2)nc2ccccc21,1.7,22.2,55.8*,1.4,7.3,-11.3
O=C(NNc1c2ccccc2nc2ccccc12)c1cccc(O)c1,0.0,-13.1,26.4,-0.7,-4.0,-5.4
COc1ccc(OC)c(NC(=O)c2ccccc2NS(=O)(=O)c2cccc3cccnc23)c1,-0.8,-8.6,63.9*,-1.1,5.5,-3.2
C#CCNC(=O)C1=C[C@H](c2cn(C(C)=O)c3ccccc23)C[C@H](OCc2ccc(CO)cc2)O1,4.4,-9.0,21.4,8.5,5.3,-13.4
CCc1ccc(OCC(=O)c2c(O)c3ccccc3oc2=O)cc1,-1.1,-4.8,56.6,-1.9,-8.4,-1.4
O=S(=O)(c1ccc(-c2n[nH]c(=S)o2)cc1)N1CCCCC1,0.4,3.6,10.9,1.8,-8.8,-19.1
O=C(COC(=O)c1cc[n+]([O-])cc1)Nc1cc([N+](=O)[O-])ccc1Cl,2.1,-13.9,57.2*,1.3,-9.5,6.6
CN(C)c1ccc(/C=C/c2ccc3ccccc3[n+]2C)cc1,-1.4,0.0,162.7*,-0.8,14.5,-0.1
COc1ccccc1OCCSc1nnnn1-c1ccc(C)cc1,1.0,40.1*,16.2,-0.7,-41.2,-7.7
CSc1nc(O)c(C(c2ccc(F)cc2)c2c(O)nc(SC)[nH]c2=O)c(=O)[nH]1,0.8,-5.4,3.8,0.0,-7.2,-2.8
CCC(=O)c1ccc(OC(=O)C2CCN(C3=NS(=O)(=O)c4ccccc43)CC2)cc1,5.5,-24.6,3.3,6.2,-6.3,-10.2
C=CCNc1ccccc1S(=O)(=O)NCc1ccccc1,.,-22.5,9.2,.,-0.8,.
COc1ccc2c(c1)[nH]c1c(N3CCN(Cc4ccc5c(c4)OCO5)CC3)ncnc12,11.4,11.1,49.0*,14.8,15.2,-6.9
COc1cccc(-c2nc(NCc3ccccc3)c3ccccc3n2)c1O,0.5,-1.1,37.3*,-1.5,-9.3,-15.2
CN(C(=O)COC(=O)C1COc2ccccc2O1)C1(C#N)CCCCC1 (configuration not stated),0.9,-0.4,1.5,1.4,8.8,-0.5
N#Cc1nccnc1S(=O)(=O)c1cccs1,0.1,43.8*,109.3*,-1.3,31.4,-5.1
CCOc1cccc(CN2CCCC(N3CCc4cc(OC)c(OC)cc4C3)C2)c1O (configuration not stated),-0.4,-16.8,9.5,-1.1,-30.4,-0.6
CCN(CC1CCCO1)C(=O)c1cc(COc2ccccc2SC)on1 (configuration not stated),5.9,-5.4,6.5,1.9,-15.7,-0.3
O=C(c1cc2sccc2n1Cc1ccccc1)N1CCN(c2nc3ccccc3s2)CC1,-0.1,34.8*,16.7,-0.7,-9.6,-10.3
CCN1C(=O)C(=O)c2cc(C)ccc21,0.7,-5.7,25.4,-0.5,-8.2,2.0
Cc1ccc(N=Cc2sc(O)c3ccccc23)c(C)c1,3.1,-20.7,12.6,1.0,-24.9,-14.6
O=C(Nc1ccc(Cl)cc1)Nc1cccc2nsnc12,4.5,13.3,44.3*,3.7,2.0,-22.4
CN(Cc1ccc(OC(F)F)cc1)C(=O)c1ccc2c(=O)n3c(nc2c1)CCC3,0.3,-9.3,7.3,0.6,-14.3,-3.5
CC(C)N(Cc1ccccc1)C(=O)CN1C(=O)NC2(CCCc3ccccc32)C1=O (configuration not stated),-0.3,-9.2,21.8,0.3,-22.6,-9.5
Cc1noc(C)c1S(=O)(=O)Nc1ccc(C(=O)N2CCN(c3ccc(Cl)cc3)CC2)cc1,17.0,36.2*,45.4,17.9,48.5*,-22.2
SMILES,V1aR counter,CHO parental Ca,OX1R antag-1,OXTR agonist,OX1R antag-2,OXTR potentiator
COC(=O)c1ccc(C2N=C(c3cccs3)CC(c3ccccc3O)N2)cc1 (configuration not stated),6.4,42.1*,72.2*,5.1,3.7,-21.5
COc1cc(NC2=Nc3cccc4cccc2c34)cc(OC)c1OC,1.0,-20.9,35.6,-1.4,-31.6,8.6
C(=C\c1ccc2ccccc2n1)/c1ccccc1,-1.0,-28.5,-0.8,-2.8,-15.3,-8.1
Cc1ccc2nc(N/N=C/c3ccccc3F)nc(-c3ccccc3)c2c1,-1.6,-22.3,50.8*,-3.1,-22.3,-7.8
Cc1ccc(S(=O)(=O)NCC2CCCO2)cc1 (configuration not stated),1.0,-10.3,2.5,-1.0,-2.0,-11.4
CC(C)CCOc1cccc(OCC(=O)Nc2ccncc2)c1,9.4,59.0*,43.7,15.7,54.6*,-30.0
CCOC(=O)C1CCN(C2=NC(=O)/C(=C/c3ccc(Cl)cc3)S2)CC1,-0.5,-11.8,0.8,-1.8,-10.7,-10.4
COc1cc(SC)ccc1C(=O)OCC(=O)NCCC1=CCCCC1,-0.6,-19.9,7.7,-1.5,-22.7,3.6
O=C(OCC(=O)N1CCC(c2ccccc2)=N1)c1ccc(Cl)s1,-0.4,-16.2,33.7*,-1.0,33.5,-7.9
CCN1CCN(CCCNC(=O)CCC(=O)N2CCOc3ccc(Cl)cc32)CC1,1.0,1.4,-0.5,-0.3,-8.5,-1.9
Cc1cccc(C(=O)N[C@H](C(=O)Nc2ccc3c(c2)OCO3)C(C)C)c1,-0.2,-8.1,10.2,-1.2,-28.9,-0.5
C[C@@H](NCCc1ccc(O)cc1)[C@@H](O)c1ccc(O)cc1,0.2,2.5,10.9,-0.6,1.6,-2.4
O=C(CSc1nnc(-c2cccs2)n1Cc1ccccc1)NCc1ccc2c(c1)OCO2,-1.1,-21.7,62.0*,-0.1,-23.2,-5.1
CN(C)c1cccc2c1C(=O)c1ccccc1C2=O,-2.2,-13.3,45.9*,-2.1,-13.4,2.7
COc1ccc(CCNC(=O)Cn2cnc3sc(C)c(-c4ccc(F)cc4)c3c2=O)cc1OC,23.4*,-12.1,2.3,19.8*,-13.0,-35.6
CCc1ccc(Cn2nnc(C(=O)Nc3ccc(OC)cc3OC)c2N)cc1,24.3*,2.6,19.7,29.4*,13.6,-6.2
O=C1COc2ccc(S(=O)(=O)CCC(=O)N3CCN(c4cccc(C(F)(F)F)c4)CC3)cc2N1,8.7,38.1*,17.1,8.1,-1.6,-12.7
Nc1c(C(=O)c2cccs2)oc2ccccc12,-0.3,-8.2,68.0*,-0.6,6.1,-4.1
CCOC(=O)/C(N=Nc1c(C)n(C)n(-c2ccccc2)c1=O)=C(/O)c1ccccc1,-1.0,1.7,52.4*,-1.7,-14.2,-2.9
